From ChEMBL document CHEMBL4680154, “The optimization of xanthine derivatives leading to HBK001 hydrochloride as a potent dual ligand targeting DPP-IV and GPR119” (Eur J Med Chem, 2020)

Tests used:
[1] = Mean residence time (0 to infinity) in Sprague-Dawley rat at 30 mg/kg, po measured up to 24 hrs; format: ADME, organism-based; conditions: in vivo
Summary of the method: (§1)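 Male SD rats (180–200 g), three per route, dosed as free base content. Oral formulation in 0.5% carboxymethyl cellulose; intravenous formulation in normal saline. Sampling at 5, 15, 30 min and 1, 1.5, 2, 4, 6, 8, 12, 24 h; plasma kept at -80 °C. Non-compartmental parameters; F = (AUCpo×dose iv)/(AUCiv×dose po).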

[2] = Cmax in Sprague-Dawley rat plasma at 30 mg/kg, po measured up to 24 hrs; format: ADME, organism-based; design: route oral, dose 30 mg/kg, time <=24; summary of the method: as §1
[3] = Metabolic stability in mouse liver microsomes assessed as parent compound remaining at 10 micromol/L measured after 30 mins in presence of NADPH generating system by LC-MS/MS analysis; format: ADME, Microsome; conditions: dose 10 µmol/L, read-out: Stabilty
Summary of the method: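 Mouse liver microsomes (0.5 mg/mL protein), compound at 10 μmol/L, in Tris-HCl with an NADPH-generating system that starts the reaction. Incubated in duplicate at 37 °C for 30 min; stopped with ice-cold acetonitrile containing internal standard. Supernatant analysed by LC-MS/MS; remaining amount normalised to time zero. Inactivated microsomes served as negative control.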

[4] = molecular target: Voltage-gated inwardly rectifying potassium channel KCNH2 (Homo sapiens, UniProt Q12809); assay: Inhibition of human ERG expressed in CHO cells by manual patch clamp assay; format: cell-based
Voltage-gated inwardly rectifying potassium channel KCNH2, sequence (Q12809 whole entry): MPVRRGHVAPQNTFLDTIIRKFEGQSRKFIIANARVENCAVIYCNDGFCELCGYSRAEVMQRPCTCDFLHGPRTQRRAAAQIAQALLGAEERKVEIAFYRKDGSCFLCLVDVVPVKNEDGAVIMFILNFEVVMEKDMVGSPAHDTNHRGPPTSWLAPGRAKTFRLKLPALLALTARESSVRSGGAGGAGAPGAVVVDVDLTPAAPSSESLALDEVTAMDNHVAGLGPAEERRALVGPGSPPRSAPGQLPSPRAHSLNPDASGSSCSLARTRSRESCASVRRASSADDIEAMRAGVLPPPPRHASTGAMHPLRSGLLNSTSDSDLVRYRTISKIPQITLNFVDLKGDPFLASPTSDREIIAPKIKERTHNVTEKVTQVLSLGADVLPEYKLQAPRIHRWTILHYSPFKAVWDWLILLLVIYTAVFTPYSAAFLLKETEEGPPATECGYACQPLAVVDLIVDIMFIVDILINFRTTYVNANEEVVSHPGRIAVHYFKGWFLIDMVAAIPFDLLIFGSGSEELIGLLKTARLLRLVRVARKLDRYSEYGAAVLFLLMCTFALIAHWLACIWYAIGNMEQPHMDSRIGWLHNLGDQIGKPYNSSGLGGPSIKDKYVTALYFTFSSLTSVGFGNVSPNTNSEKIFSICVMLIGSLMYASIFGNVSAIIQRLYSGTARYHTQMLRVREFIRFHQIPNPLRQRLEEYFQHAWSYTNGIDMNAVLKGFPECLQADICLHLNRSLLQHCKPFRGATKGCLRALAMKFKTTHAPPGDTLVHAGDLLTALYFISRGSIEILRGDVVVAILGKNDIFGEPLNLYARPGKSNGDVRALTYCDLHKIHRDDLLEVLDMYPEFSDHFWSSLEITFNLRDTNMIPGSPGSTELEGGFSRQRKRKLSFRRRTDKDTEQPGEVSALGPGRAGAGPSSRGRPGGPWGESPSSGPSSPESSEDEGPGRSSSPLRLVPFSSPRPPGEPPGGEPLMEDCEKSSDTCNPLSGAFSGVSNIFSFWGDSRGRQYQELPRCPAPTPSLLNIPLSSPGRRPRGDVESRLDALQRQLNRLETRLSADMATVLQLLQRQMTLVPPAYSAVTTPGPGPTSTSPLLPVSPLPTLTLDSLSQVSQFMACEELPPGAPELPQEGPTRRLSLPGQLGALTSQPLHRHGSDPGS
Summary of the method: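 CHO cells stably expressing hERG, cultured at least 24 h, then recorded by whole-cell voltage-clamp patch clamp.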

[5] = Elimination half-life in Sprague-Dawley rat plasma at 3 mg/kg, iv measured up to 24 hrs; format: ADME, organism-based; conditions: read-out: beta t1/2 (converted); summary of the method: as §1
[6] = AUC(0 to infinity) in Sprague-Dawley rat plasma at 3 mg/kg, iv measured up to 24 hrs; format: ADME, organism-based; design: route intravenous, dose 3 mg/kg, time <=24; summary of the method: as §1
[7] = Tmax in Sprague-Dawley rat plasma at 30 mg/kg, po measured up to 24 hrs; format: ADME, organism-based; summary of the method: as §1
[8] = AUC(0 to t) in Sprague-Dawley rat plasma at 30 mg/kg, po measured up to 24 hrs; format: ADME, organism-based; design: route oral, dose 30 mg/kg, time <=24; summary of the method: as §1
[9] = AUC(0 to infinity) in Sprague-Dawley rat plasma at 30 mg/kg, po measured up to 24 hrs; format: ADME, organism-based; design: route oral, dose 30 mg/kg, time <=24; summary of the method: as §1
Vero = assay: Cytotoxicity against African green monkey Vero cells incubated for 48 hrs by MTT assay; conditions: Chlorocebus sabaeus
[10] = Genotoxicity in Salmonella typhimurium TA100 incubated for 48 to 72 hrs by mini-Ames test; format: toxicity; conditions: salmonella enterica subsp. enterica serovar typhimurium; time 48-72 hrs
Summary of the method: (§2)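 Mini-Ames test with Salmonella typhimurium TA98 and TA100, with 10% S9 mix or PBS, in top agar poured onto minimal agar in 6-well plates. Up to 1000 μg/well; DMSO solvent control. Incubated 37 °C for 48–72 h; revertants counted manually. Called positive at a dose-related increase of at least 2-fold over the solvent control.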

[11] = AUC(0 to t) in Sprague-Dawley rat plasma at 3 mg/kg, iv measured up to 24 hrs; format: ADME, organism-based; design: route intravenous, dose 3 mg/kg, time <=24; summary of the method: as §1
[12] = Oral bioavailability in Sprague-Dawley rat at 30 mg/kg; format: ADME, organism-based; conditions: in vivo; summary of the method: as §1
[13] = Cmax in Sprague-Dawley rat plasma at 3 mg/kg, iv measured up to 24 hrs; format: ADME, organism-based; design: route intravenous, dose 3 mg/kg, time <=24; summary of the method: as §1
[14] = Apparent permeability in human Caco-2 cells at 50 uM after 1 hr by UPLC analysis; format: ADME, cell-based
Summary of the method: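 Caco-2 cells grown 21 days on Transwell inserts (0.4 µm pores) into monolayers with TEER above 500 Ω×cm² before and after transport. Compound at 50 µM added apically, 1 h at 37 °C. Transported compound quantified by UPLC; Papp = (dQ/dt)/(C0×A).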

[15] = Plasma protein binding in monkey at 5 uM after 5 hrs by LC-MS/MS based equilibrium dialysis method; format: ADME, cell-free, Macaca mulatta; conditions: rhesus monkey, read-out: PPB (converted)
Summary of the method: (§3)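 Equilibrium dialysis: compound spiked at 5 μM (1% DMSO) into pre-warmed 37 °C plasma, dialysed against phosphate buffer (1% DMSO) for 5 h at 37 °C with shaking at 100 rpm. Both compartments analysed by LC-MS/MS.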

[16] = Plasma protein binding in human at 5 uM after 5 hrs by LC-MS/MS based equilibrium dialysis method; format: ADME, cell-free; conditions: read-out: PPB (converted); summary of the method: as §3
[17] = Elimination half-life in Sprague-Dawley rat plasma at 30 mg/kg, po measured up to 24 hrs; format: ADME, organism-based; conditions: read-out: beta t1/2 (converted); summary of the method: as §1
[18] = Plasma protein binding in dog at 5 uM after 5 hrs by LC-MS/MS based equilibrium dialysis method; format: ADME, cell-free, Canis lupus familiaris; conditions: read-out: PPB (converted); summary of the method: as §3
[19] = Mean residence time (0 to infinity) in Sprague-Dawley rat at 3 mg/kg, iv measured up to 24 hrs; format: ADME, organism-based; conditions: in vivo; summary of the method: as §1
[20] = Plasma protein binding in mouse at 5 uM after 5 hrs by LC-MS/MS based equilibrium dialysis method; format: ADME, cell-free; conditions: read-out: PPB (converted); summary of the method: as §3
[21] = Plasma protein binding in rat at 5 uM after 5 hrs by LC-MS/MS based equilibrium dialysis method; format: ADME, cell-free; conditions: read-out: PPB (converted); summary of the method: as §3
[22] = Acute toxicity in po dosed ICR mouse assessed as animal survival administered as single dose and observed for 7 days; format: organism-based; conditions: in vivo, time 7 day
Summary of the method: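 Female ICR mice (18 to 21 g), ten animals, given one oral dose of 1.5 g/kg. The number surviving was recorded after 7 days of observation.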

[23] = Genotoxicity in Salmonella typhimurium TA98 incubated for 48 to 72 hrs by mini-Ames test; format: toxicity; conditions: salmonella enterica subsp. enterica serovar typhimurium; time 48-72 hrs; summary of the method: as §2

CC#CCn1c(N2CCC[C@@H](N)C2)nc2c1c(=O)n(CCCN1CCN(c3nc(-c4ccccc4)no3)CC1)c(=O)n2C.Cl showed an MRT inf [1] of 2.22 h, a Cmax [2] of 226 ng/mL and a remaining at 0.5 h, 10 µM [3] of 49.3%. The IC50 [4] was 4.9 µM, the half-life [5] was 0.63 h and the AUC(0-inf) [6] was 167 ng·h/mL. It also gave a Tmax [7] of 1.33 h, an AUC(0-t) at 24 h [8] of 623 ng·h/mL and an AUC(0-inf) [9] of 656 ng·h/mL. For the same compound, the IC50 (Vero) was > 64 µg/mL, the Activity [10] was “Non-Toxic” and the AUC(0-t) at 24 h [11] was 147 ng·h/mL. It also gave a bioavailability [12] of 42.4%, a Cmax [13] of 416 ng/mL and a Papp at 1 h, 50 µM [14] of 19.1 ×10⁻⁶ cm/s. For the same compound, the fraction unbound at 5 h, 5 µM [15] was 0.04, the fraction unbound at 5 h, 5 µM [16] was 0.028 and the half-life [17] was 1.08 h. The fraction unbound at 5 h, 5 µM [18] was 0.037, the MRT inf [19] was 0.73 h and the fraction unbound at 5 h, 5 µM [20] was 0.015. For the same compound, the fraction unbound at 5 h, 5 µM [21] was 0.039, the LD50 at 168 h [22] was > 1500 mg/kg and the Activity [23] was “Non-Toxic”.
